# In ChEMBL document CHEMBL1770084, “An inhibitor-like binding mode of a carbonic anhydrase activator within the active site of isoform II” (Bioorg Med Chem Lett, 2011):
# Legend:
# [1] = biological target: Carbonic anhydrase 12 (Homo sapiens) (UniProt O43570); assay: Binding affinity to human transmembrane carbonic anhydrase 12
# [2] = biological target: Carbonic anhydrase 7 (Homo sapiens) (UniProt P43166); assay: Binding affinity to human cytosolic carbonic anhydrase 7
# [3] = biological target: Carbonic anhydrase 12 (Homo sapiens) (UniProt O43570); assay: Activation of human transmembrane carbonic anhydrase 12 preincubated for 15 mins by CO2 hydration stopped-flow assay
# [4] = biological target: Carbonic anhydrase 2 (Homo sapiens) (UniProt P00918); assay: Activation of human carbonic anhydrase 2 activity at 20 uM after 1 hr by CO2 hydration stopped-flow assay relative to control
# How it was run: (§1)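 hCA II (10 nM) held with test compound at 20 µM (stated as 20 lM in the footnote) for 15 min to 144 h before assay. Activity then read by stopped-flow CO2 hydrase assay. Values are % of initial enzyme activity with no test compound, which is set to 100%.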
# [5] = biological target: Carbonic anhydrase 2 (Homo sapiens) (UniProt P00918); assay: Inhibition of human carbonic anhydrase 2 activity at 20 uM after 48 hrs by CO2 hydration stopped-flow assay relative to control; how it was run: as §1
# [6] = biological target: Carbonic anhydrase 7 (Homo sapiens) (UniProt P43166); assay: Activation of human cytosolic carbonic anhydrase 7 preincubated for 15 mins by CO2 hydration stopped-flow assay
# [7] = biological target: Carbonic anhydrase 2 (Homo sapiens) (UniProt P00918); assay: Inhibition of human carbonic anhydrase 2 activity at 20 uM after 144 hrs by CO2 hydration stopped-flow assay relative to control; how it was run: as §1
# [8] = biological target: Carbonic anhydrase 2 (Homo sapiens) (UniProt P00918); assay: Activation of human carbonic anhydrase 2 activity at 20 uM after 24 hrs by CO2 hydration stopped-flow assay relative to control; how it was run: as §1
# [9] = biological target: Carbonic anhydrase 14 (Homo sapiens) (UniProt Q9ULX7); assay: Activation of human transmembrane carbonic anhydrase 14 preincubated for 15 mins by CO2 hydration stopped-flow assay
# Carbonic anhydrase 14 (Homo sapiens), sequence (Q9ULX7 whole entry): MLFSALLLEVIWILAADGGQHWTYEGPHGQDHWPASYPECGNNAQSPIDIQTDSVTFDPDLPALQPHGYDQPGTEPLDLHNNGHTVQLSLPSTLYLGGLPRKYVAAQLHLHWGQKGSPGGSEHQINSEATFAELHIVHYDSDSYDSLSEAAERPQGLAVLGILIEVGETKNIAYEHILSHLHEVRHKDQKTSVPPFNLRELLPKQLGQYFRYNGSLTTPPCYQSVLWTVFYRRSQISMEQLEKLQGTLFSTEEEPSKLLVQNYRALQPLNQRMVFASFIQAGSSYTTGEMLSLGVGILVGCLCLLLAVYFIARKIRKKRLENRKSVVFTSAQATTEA
# [10] = biological target: Carbonic anhydrase 2 (Homo sapiens) (UniProt P00918); assay: Activation of human carbonic anhydrase 2 activity at 20 uM after 12 hrs by CO2 hydration stopped-flow assay relative to control; how it was run: as §1
# [11] = biological target: Carbonic anhydrase 2 (Homo sapiens) (UniProt P00918); assay: Inhibition of human carbonic anhydrase 2 activity at 20 uM after 72 hrs by CO2 hydration stopped-flow assay relative to control; how it was run: as §1
# [12] = biological target: Carbonic anhydrase 2 (Homo sapiens) (UniProt P00918); assay: Inhibition of human carbonic anhydrase 2 activity at 20 uM after 96 hrs by CO2 hydration stopped-flow assay relative to control; how it was run: as §1
# [13] = biological target: Carbonic anhydrase 14 (Homo sapiens) (UniProt Q9ULX7); assay: Binding affinity to human transmembrane carbonic anhydrase 14
# [14] = biological target: Carbonic anhydrase 1 (Homo sapiens) (UniProt P00915); assay: Binding affinity to human cytosolic carbonic anhydrase 1
# Carbonic anhydrase 1 (Homo sapiens), sequence (P00915 2-261 limits assumed): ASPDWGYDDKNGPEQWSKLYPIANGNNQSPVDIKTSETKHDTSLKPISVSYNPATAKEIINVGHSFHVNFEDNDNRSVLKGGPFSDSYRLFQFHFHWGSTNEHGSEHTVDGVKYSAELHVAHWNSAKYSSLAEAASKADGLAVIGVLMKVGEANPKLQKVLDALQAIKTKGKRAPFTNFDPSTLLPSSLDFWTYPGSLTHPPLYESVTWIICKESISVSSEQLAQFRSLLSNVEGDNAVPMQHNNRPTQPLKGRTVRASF
# [15] = biological target: Carbonic anhydrase 9 (Homo sapiens) (UniProt Q16790); assay: Activation of human transmembrane carbonic anhydrase 9 preincubated for 15 mins by CO2 hydration stopped-flow assay
# [16] = biological target: Carbonic anhydrase 2 (Homo sapiens) (UniProt P00918); assay: Activation of human carbonic anhydrase 2 activity at 20 uM after 36 hrs by CO2 hydration stopped-flow assay relative to control; how it was run: as §1
# [17] = biological target: Carbonic anhydrase 9 (Homo sapiens) (UniProt Q16790); assay: Binding affinity to human transmembrane carbonic anhydrase 9
# [18] = biological target: Carbonic anhydrase 2 (Homo sapiens) (UniProt P00918); assay: Activation of human cytosolic carbonic anhydrase 2 preincubated for 15 mins by CO2 hydration stopped-flow assay
# [19] = biological target: Carbonic anhydrase 2 (Homo sapiens) (UniProt P00918); assay: Activation of human carbonic anhydrase 2 activity at 20 uM after 15 mins by CO2 hydration stopped-flow assay relative to control; how it was run: as §1
# [20] = biological target: Carbonic anhydrase 1 (Homo sapiens) (UniProt P00915); assay: Activation of human cytosolic carbonic anhydrase 1 preincubated for 15 mins by CO2 hydration stopped-flow assay
# [21] = biological target: Carbonic anhydrase 2 (Homo sapiens) (UniProt P00918); assay: Binding affinity to human cytosolic carbonic anhydrase 2
# Carbonic anhydrase 7 (Homo sapiens), sequence (P43166 whole entry): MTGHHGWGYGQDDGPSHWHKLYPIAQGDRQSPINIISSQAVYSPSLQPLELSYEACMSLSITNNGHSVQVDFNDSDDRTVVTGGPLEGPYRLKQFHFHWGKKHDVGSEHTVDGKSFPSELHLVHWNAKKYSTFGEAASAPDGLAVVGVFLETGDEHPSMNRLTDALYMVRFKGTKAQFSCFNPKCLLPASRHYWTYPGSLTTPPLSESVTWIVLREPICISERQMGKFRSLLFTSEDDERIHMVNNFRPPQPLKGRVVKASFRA
# Carbonic anhydrase 12 (Homo sapiens), sequence (O43570 whole entry): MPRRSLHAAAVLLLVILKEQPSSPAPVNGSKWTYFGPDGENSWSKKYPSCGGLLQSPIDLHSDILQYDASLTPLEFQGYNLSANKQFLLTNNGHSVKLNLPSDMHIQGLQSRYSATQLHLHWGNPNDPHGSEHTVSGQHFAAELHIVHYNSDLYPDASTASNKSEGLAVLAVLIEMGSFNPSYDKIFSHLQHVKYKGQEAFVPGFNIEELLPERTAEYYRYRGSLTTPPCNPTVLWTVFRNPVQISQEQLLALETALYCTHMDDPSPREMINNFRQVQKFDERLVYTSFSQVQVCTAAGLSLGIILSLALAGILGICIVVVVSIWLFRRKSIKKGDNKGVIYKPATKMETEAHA
smiles,measurement,setting,value
Cc1cc(C)[n+](CCc2c[nH]cn2)c(C)c1,Activity,[1],0.08 µM
same,Activity,[2],3.15 µM
same,Ka,[3],0.96 µM
same,Activity,[4],153%
same,inhibition,[5],65%
same,Ka,[6],7.71 µM
same,inhibition,[7],3%
same,Activity,[8],149%
same,Ka,[9],0.08 µM
same,Activity,[10],154%
same,inhibition,[11],14%
same,inhibition,[12],5%
same,Activity,[13],0.08 µM
same,Activity,[14],3.15 µM
same,Ka,[15],0.76 µM
same,Activity,[16],147%
same,Activity,[17],0.08 µM
same,Ka,[18],18 µM
same,Activity,[19],156%
same,Ka,[20],3.15 µM
same,Activity,[21],3.15 µM
